The full list was thinned out, with hits kept by preference.
INS-1E ATP HTS: rescue of cytokine-induced death in INS-1E beta cells. INS-1E cytokine-induced death, ATP luminescence, 48 h; normalised: neutral wells 0, positive control 100. hit rate 0.1% among 20,000. protection from cytokine-induced ATP loss, % at 10 µM. AID 488910;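 active means mean replicate protection from cytokine-induced ATP loss at least 50% and at least 75% of replicates each reaching 50%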
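Material: INS-1E rat cells; Quantity: 8000 cells/well; Buffer or medium: phenol-red-free RPMI with 5% fetal bovine serum; Probe or stimulus: cytokine cocktail of IFN-γ, TNF-α and IL-1β; Compound dosing: single test concentration per compound, delivered by pin transfer; Incubation: 48 h co-treatment, 10 min post-lysis read; Signal: CellTiter-Glo luminescence.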
A1 apoptosis 2: A1 inhibition read as caspase activation; caspase activation, % (concentration not given with the values); 24,000 tested, under 10 active; AID 2465; MEF A1-2A-BIM cells, caspase-Glo luminescence, 3 h; percent of clofoctol response, DMSO zero; in the data active means caspase activation above about 5.9%
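Evaluation: Caspase-3/7 activity from luminescence increase | Assay system: A1-2A-BIM mouse embryonic fibroblasts | Quantity: 2500 MEF cells/well | Medium: RPMI-1640 plus 10% FBS | Detection: Caspase-Glo 3/7 luminescence, 1 h at room temperature | Dosing: 50 nL compound per well, pinned | Timing: Cells settled overnight, compound exposure 3 h at 37 °C, 5% CO2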
T cruzi HTS: blocks T. cruzi growth inside host cells; intracellular Trypanosoma cruzi in host cells, plate reader; activity score (inhibition), % at 5.01 µM; hit rate 4.9% among 22,000; in the data active means activity score above about 55%;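 further: parasites and compound incubated about four days before reading; 0% = median of neutral control wells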
* marks the source's active call; other numbers are inactive results; ? = inconclusive; / = no result given.

SMILES	INS-1E ATP HTS	A1 apoptosis 2	T cruzi HTS
[N-]=[N+]=NCC(=O)N1CCN(c2ccccc2)CC1	/	1	/
O=C(N/N=C/c1ccc(O)c(O)c1)c1ccccn1	/	-7	/
O=C(NO)c1ccc(C(=O)N/N=C/c2ccc3c(c2)CCO3)cc1	14	/	-3
C[C@@H]1CN([C@H](C)CO)C(=O)Cc2cc(NC(=O)Nc3ccc4c(c3)OCO4)ccc2O[C@H]1CN(C)Cc1ccc(-c2ccccc2)cc1	-35	/	72*
C[C@H]1CN([C@@H](C)CO)C(=O)c2cc(NS(=O)(=O)c3cn(C)cn3)ccc2O[C@@H]1CN(C)CC1CC1	7	0	-11
C[C@H](CO)N1C[C@H](C)[C@H](CN(C)Cc2ccc(C(F)(F)F)cc2)Oc2ccc(NC(=O)Nc3ccc(C(F)(F)F)cc3)cc2CC1=O	-69	6.6*	72*
C[C@H]1CN([C@@H](C)CO)C(=O)c2cccc(NC(=O)c3ccc(-c4nccs4)cc3)c2O[C@H]1CN(C)Cc1ccc(-c2ccccc2)cc1	-49	/	66*
Cc1cc(C(=O)Nc2cccc3c2O[C@H](CN(C)C(=O)Nc2cccc4ccccc24)[C@H](C)CN([C@H](C)CO)C3=O)n(C)n1	19	/	-20
O=S(=O)(NC1CCN(Cc2cccc(OCCO)c2)CC1)c1ccc(Cl)cc1	/	0	/
COc1ccc(S(=O)(=O)N(C)C[C@H]2Oc3ccc(NC(=O)Nc4ccc(C(F)(F)F)cc4)cc3CC(=O)N([C@@H](C)CO)C[C@H]2C)cc1	-12	0	65*
Cc1noc(C)c1S(=O)(=O)Nc1ccc2c(c1)CC(=O)N([C@@H](C)CO)C[C@@H](C)[C@@H](CN(C)Cc1ccc(Oc3ccccc3)cc1)O2	-15	1	60*
C[C@@H]1CN([C@H](C)CO)C(=O)Cc2cc(NC(=O)Nc3ccc(C(F)(F)F)cc3)ccc2O[C@H]1CN(C)CC1CCCCC1	-18	/	83*
O=C(CCCCCC(=O)N/N=C/c1cccnc1Cl)NO	/	2	/
COc1ccc(S(=O)(=O)Nc2ccc3c(c2)CC(=O)N([C@H](C)CO)C[C@H](C)[C@@H](CN(C)Cc2ccc(-c4ccccc4)cc2)O3)cc1	/	-1	/
COC(=O)CCCCCCC(=O)N/N=C/c1ccco1	-3	1	-14
COC(=O)[C@]1(CO)N=C(c2ccc(OCCCO)cc2)O[C@@H]1c1ccccc1N=[N+]=[N-]	/	1	/
O=C(N/N=C/c1ccc(C(F)(F)F)cc1)c1ccccc1O	-13	-6	-1
C[C@@H]1CN([C@H](C)CO)C(=O)Cc2cc(NS(=O)(=O)c3ccc(Cl)cc3)ccc2O[C@H]1CN(C)Cc1ccccc1	-2	/	73*
CO[C@H]1O[C@H](CO)[C@@H](OC(=O)Nc2ccccc2)[C@H](OC(=O)Nc2ccccc2-c2ccccc2)[C@@H]1OC(=O)Nc1ccccc1-c1ccccc1	/	-1	/
C[C@H](CO)N1C[C@H](C)[C@H](CN(C)C(=O)Nc2ccc3c(c2)OCO3)Oc2ncc(-c3cccc(F)c3)cc2C1=O	/	/	-15
C[C@@H]1CN([C@@H](C)CO)C(=O)c2cccc(NC(=O)Nc3ccc4c(c3)OCO4)c2O[C@@H]1CN(C)Cc1ccc(Oc2ccccc2)cc1	-31	/	73*
C[C@@H]1CN([C@@H](C)CO)C(=O)c2cccc(NC(=O)c3nc4ccccc4s3)c2O[C@H]1CN(C)Cc1ccc(C(F)(F)F)cc1	-55	2	64*
CC(C)NC(=O)Nc1ccc2c(c1)C(=O)N([C@H](C)CO)C[C@H](C)[C@@H](CN(C)C(=O)NC(C)C)OCCCC[C@@H](C)O2	9	0	-22
C[C@H]1CN([C@@H](C)CO)C(=O)Cc2cc(NC(=O)Nc3ccccc3)ccc2O[C@H]1CN(C)Cc1ccc(Cl)c(Cl)c1	-56	2	-15
C[C@@H]1CN([C@@H](C)CO)C(=O)Cc2cc(NS(=O)(=O)c3ccc(Cl)cc3)ccc2O[C@@H]1CN(C)Cc1ccc(-c2ccccc2)cc1	5	/	34
SMILES	INS-1E ATP HTS	A1 apoptosis 2	T cruzi HTS
CC(C)NC(=O)Nc1cccc2c1O[C@@H](CN(C)Cc1ccc(C(=O)Nc3ccccc3N)cc1)[C@@H](C)CN([C@@H](C)CO)C2=O	-15	1	27
C[C@@H]1CN([C@H](C)CO)C(=O)c2cc(N(C)C)ccc2O[C@@H]1CN(C)Cc1ccc(C(=O)Nc2ccccc2N)cc1	63*	/	71*
C[C@@H]1CN([C@H](C)CO)C(=O)c2cccc(NS(=O)(=O)c3ccccc3)c2O[C@@H]1CN(C)Cc1ccc(C(=O)Nc2ccccc2N)cc1	11	/	75*
CN(C)c1ccc(/C=N/NC(=O)c2ccccc2O)cc1	-24	/	-12
C[C@@H]1CN([C@@H](C)CO)C(=O)Cc2cc(NC(=O)Nc3ccccc3)ccc2O[C@@H]1CN(C)Cc1ccc(C(F)(F)F)cc1	-4	1	?
COc1ccc(S(=O)(=O)Nc2ccc3c(c2)CC(=O)N([C@H](C)CO)C[C@@H](C)[C@H](CN(C)Cc2ccccc2)O3)cc1	3	0	66*
CN(C)c1ccc(/C=N/NC(=O)CCCCC(=O)NO)cc1	33	0	11
Cc1noc(C)c1S(=O)(=O)Nc1ccc2c(c1)CC(=O)N([C@@H](C)CO)C[C@H](C)[C@H](CN(C)Cc1ccc(Oc3ccccc3)cc1)O2	-21	0	26
C[C@@H]1CN([C@H](C)CO)C(=O)Cc2cc(NS(=O)(=O)c3ccccc3)ccc2O[C@H]1CN(C)Cc1ccc(C(F)(F)F)cc1	-6	0	11
C[C@@H]1CCCCO[C@@H](CN(C)Cc2ccc(C(F)(F)F)cc2)[C@@H](C)CN([C@H](C)CO)C(=O)c2cc(NS(=O)(=O)c3ccc(F)cc3)ccc2O1	-63	/	64*
C[C@@H]1CN([C@H](C)CO)C(=O)c2cccc(NC(=O)c3nc4ccccc4s3)c2O[C@@H]1CN(C)Cc1ccc2c(c1)OCO2	-20	0	-15
C[C@@H]1CN([C@@H](C)CO)C(=O)Cc2cc(NC(=O)NC3CCCCC3)ccc2O[C@H]1CN(C)Cc1ccc(C(=O)Nc2ccccc2N)cc1	/	0	/
Cc1noc(C)c1S(=O)(=O)Nc1ccc2c(c1)C(=O)N([C@@H](C)CO)C[C@@H](C)[C@@H](CN(C)Cc1ccc(Cl)c(Cl)c1)O2	-4	/	50
C[C@H]1CN([C@@H](C)CO)C(=O)c2cccc(NC(=O)Nc3ccccc3)c2O[C@H]1CN(C)S(=O)(=O)c1ccccc1	-5	-1	-13
Cc1noc(C)c1S(=O)(=O)Nc1ccc2c(c1)CC(=O)N([C@H](C)CO)C[C@H](C)[C@H](CN(C)Cc1ccc(C(=O)Nc3ccccc3N)cc1)O2	34	/	76*
O=C(O)c1ccc(/C=N/NC(=O)c2ccccc2O)cc1	-26	/	-22
Cc1cc(C(=O)Nc2cccc3c2O[C@H](CN(C)Cc2ccc(-c4ccccc4)cc2)[C@H](C)CN([C@@H](C)CO)C3=O)n(C)n1	-23	0	-26
O=C(O)CCCCCC(=O)N/N=C/c1ccc(C(F)(F)F)cc1	-3	/	-6
COc1ccc(S(=O)(=O)N(C)C[C@@H]2Oc3ncc(C#Cc4ccc(OC)c(OC)c4)cc3C(=O)N([C@H](C)CO)C[C@@H]2C)cc1	/	-1	43

Screens: PubChem BioAssay, Broad Institute
